In ChEMBL document CHEMBL4138284, “Biomimetic Stereoselective Sulfa-Michael Addition Leads to Platensimycin and Platencin Sulfur Analogues against Methicillin-Resistant Staphylococcus aureus” (J Nat Prod, 2018):
≈ marks a conversion by molar mass, not a printed value.

System: Staphylococcus aureus
Assay: Antibacterial activity against methicillin-resistant Staphylococcus aureus isolate 8 incubated overnight by agar dilution method
Format: functional
In short: (§1)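 MIC by agar dilution. Strains were grown overnight in LB broth and diluted, then about 10^4 CFU (2 μL spots) were spotted onto LB agar plates containing test compound at 0.5 to 8 μg mL−1 agar. Plates were incubated overnight at 37 °C and inspected for growth. Clinical MSSA and MRSA isolates came from local hospitals.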

Compound	MIC [µg/mL]
C[C@]12C[C@]34C[C@@H]1C[C@H](O2)[C@H]3[C@](C)(CCC(=O)Nc1c(O)ccc(C(=O)O)c1O)C(=O)C[C@@H]4SC(=O)c1cc(C(F)(F)F)cc(C(F)(F)F)c1	1 (≈ 1.4 µM)
C[C@]12C[C@]34C[C@@H]1C[C@H](O2)[C@H]3[C@](C)(CCC(=O)Nc1c(O)ccc(C(=O)O)c1O)C(=O)C[C@@H]4SC(=O)c1cccs1	2 (≈ 3.41 µM)
C[C@]12C[C@]34C[C@@H]1C[C@H](O2)[C@H]3[C@](C)(CCC(=O)Nc1c(O)ccc(C(=O)O)c1O)C(=O)C[C@@H]4SC(=O)c1ccc(Cl)cc1	1 (≈ 1.63 µM)
C[C@]12C[C@]34C[C@@H]1C[C@H](O2)[C@H]3[C@](C)(CCC(=O)Nc1c(O)ccc(C(=O)O)c1O)C(=O)C[C@@H]4SC(=O)c1ccc(C(F)(F)F)cc1	1 (≈ 1.54 µM)

System: Staphylococcus aureus
Assay: Antibacterial activity against methicillin-sensitive Staphylococcus aureus isolate 2 incubated overnight by agar dilution method
Format: functional
In short: as §1

Compound	MIC [µg/mL]
C[C@]12C[C@]34C[C@@H]1C[C@H](O2)[C@H]3[C@](C)(CCC(=O)Nc1c(O)ccc(C(=O)O)c1O)C(=O)C[C@@H]4SC(=O)c1cc(C(F)(F)F)cc(C(F)(F)F)c1	1 (≈ 1.4 µM)
C[C@]12C[C@]34C[C@@H]1C[C@H](O2)[C@H]3[C@](C)(CCC(=O)Nc1c(O)ccc(C(=O)O)c1O)C(=O)C[C@@H]4SC(=O)c1cccs1	1 (≈ 1.71 µM)
C[C@]12C[C@]34C[C@@H]1C[C@H](O2)[C@H]3[C@](C)(CCC(=O)Nc1c(O)ccc(C(=O)O)c1O)C(=O)C[C@@H]4SC(=O)c1ccc(Cl)cc1	1 (≈ 1.63 µM)
C[C@]12C[C@]34C[C@@H]1C[C@H](O2)[C@H]3[C@](C)(CCC(=O)Nc1c(O)ccc(C(=O)O)c1O)C(=O)C[C@@H]4SC(=O)c1ccc(C(F)(F)F)cc1	1 (≈ 1.54 µM)

System: Staphylococcus aureus
Assay: Antibacterial activity against methicillin-sensitive Staphylococcus aureus isolate 4 incubated overnight by agar dilution method
Format: functional
In short: as §1

Compound	MIC [µg/mL]
C[C@]12C[C@]34C[C@@H]1C[C@H](O2)[C@H]3[C@](C)(CCC(=O)Nc1c(O)ccc(C(=O)O)c1O)C(=O)C[C@@H]4SC(=O)c1cc(C(F)(F)F)cc(C(F)(F)F)c1	1 (≈ 1.4 µM)
C[C@]12C[C@]34C[C@@H]1C[C@H](O2)[C@H]3[C@](C)(CCC(=O)Nc1c(O)ccc(C(=O)O)c1O)C(=O)C[C@@H]4SC(=O)c1cccs1	1 (≈ 1.71 µM)
C[C@]12C[C@]34C[C@@H]1C[C@H](O2)[C@H]3[C@](C)(CCC(=O)Nc1c(O)ccc(C(=O)O)c1O)C(=O)C[C@@H]4SC(=O)c1ccc(Cl)cc1	1 (≈ 1.63 µM)
C[C@]12C[C@]34C[C@@H]1C[C@H](O2)[C@H]3[C@](C)(CCC(=O)Nc1c(O)ccc(C(=O)O)c1O)C(=O)C[C@@H]4SC(=O)c1ccc(C(F)(F)F)cc1	1 (≈ 1.54 µM)

System: Staphylococcus aureus
Assay: Antibacterial activity against methicillin-resistant Staphylococcus aureus isolate 7 incubated overnight by agar dilution method
Format: functional
In short: as §1

Compound	MIC [µg/mL]
C[C@]12C[C@]34C[C@@H]1C[C@H](O2)[C@H]3[C@](C)(CCC(=O)Nc1c(O)ccc(C(=O)O)c1O)C(=O)C[C@@H]4SC(=O)c1cc(C(F)(F)F)cc(C(F)(F)F)c1	2 (≈ 2.79 µM)
C[C@]12C[C@]34C[C@@H]1C[C@H](O2)[C@H]3[C@](C)(CCC(=O)Nc1c(O)ccc(C(=O)O)c1O)C(=O)C[C@@H]4SC(=O)c1cccs1	8 (≈ 13.7 µM)
C[C@]12C[C@]34C[C@@H]1C[C@H](O2)[C@H]3[C@](C)(CCC(=O)Nc1c(O)ccc(C(=O)O)c1O)C(=O)C[C@@H]4SC(=O)c1ccc(Cl)cc1	1 (≈ 1.63 µM)
C[C@]12C[C@]34C[C@@H]1C[C@H](O2)[C@H]3[C@](C)(CCC(=O)Nc1c(O)ccc(C(=O)O)c1O)C(=O)C[C@@H]4SC(=O)c1ccc(C(F)(F)F)cc1	2 (≈ 3.09 µM)

System: Staphylococcus aureus
Assay: Antibacterial activity against methicillin-sensitive Staphylococcus aureus isolate 3 incubated overnight by agar dilution method
Format: functional
In short: as §1

Compound	MIC [µg/mL]
C[C@]12C[C@]34C[C@@H]1C[C@H](O2)[C@H]3[C@](C)(CCC(=O)Nc1c(O)ccc(C(=O)O)c1O)C(=O)C[C@@H]4SC(=O)c1cc(C(F)(F)F)cc(C(F)(F)F)c1	1 (≈ 1.4 µM)
C[C@]12C[C@]34C[C@@H]1C[C@H](O2)[C@H]3[C@](C)(CCC(=O)Nc1c(O)ccc(C(=O)O)c1O)C(=O)C[C@@H]4SC(=O)c1cccs1	1 (≈ 1.71 µM)
C[C@]12C[C@]34C[C@@H]1C[C@H](O2)[C@H]3[C@](C)(CCC(=O)Nc1c(O)ccc(C(=O)O)c1O)C(=O)C[C@@H]4SC(=O)c1ccc(Cl)cc1	1 (≈ 1.63 µM)
C[C@]12C[C@]34C[C@@H]1C[C@H](O2)[C@H]3[C@](C)(CCC(=O)Nc1c(O)ccc(C(=O)O)c1O)C(=O)C[C@@H]4SC(=O)c1ccc(C(F)(F)F)cc1	1 (≈ 1.54 µM)

System: Staphylococcus aureus
Assay: Antibacterial activity against methicillin-resistant Staphylococcus aureus isolate 5 incubated overnight by agar dilution method
Format: functional
In short: as §1

Compound	MIC [µg/mL]
C[C@]12C[C@]34C[C@@H]1C[C@H](O2)[C@H]3[C@](C)(CCC(=O)Nc1c(O)ccc(C(=O)O)c1O)C(=O)C[C@@H]4SC(=O)c1cc(C(F)(F)F)cc(C(F)(F)F)c1	1 (≈ 1.4 µM)
C[C@]12C[C@]34C[C@@H]1C[C@H](O2)[C@H]3[C@](C)(CCC(=O)Nc1c(O)ccc(C(=O)O)c1O)C(=O)C[C@@H]4SC(=O)c1cccs1	2 (≈ 3.41 µM)
C[C@]12C[C@]34C[C@@H]1C[C@H](O2)[C@H]3[C@](C)(CCC(=O)Nc1c(O)ccc(C(=O)O)c1O)C(=O)C[C@@H]4SC(=O)c1ccc(Cl)cc1	1 (≈ 1.63 µM)
C[C@]12C[C@]34C[C@@H]1C[C@H](O2)[C@H]3[C@](C)(CCC(=O)Nc1c(O)ccc(C(=O)O)c1O)C(=O)C[C@@H]4SC(=O)c1ccc(C(F)(F)F)cc1	2 (≈ 3.09 µM)

System: Staphylococcus aureus
Assay: Antibacterial activity against methicillin-resistant Staphylococcus aureus isolate 11 incubated overnight by agar dilution method
Format: functional
In short: as §1

Compound	MIC [µg/mL]
C[C@]12C[C@]34C[C@@H]1C[C@H](O2)[C@H]3[C@](C)(CCC(=O)Nc1c(O)ccc(C(=O)O)c1O)C(=O)C[C@@H]4SC(=O)c1cccs1	1 (≈ 1.71 µM)
C[C@]12C[C@]34C[C@@H]1C[C@H](O2)[C@H]3[C@](C)(CCC(=O)Nc1c(O)ccc(C(=O)O)c1O)C(=O)C[C@@H]4SC(=O)c1ccc(Cl)cc1	2 (≈ 3.26 µM)
C[C@]12C[C@]34C[C@@H]1C[C@H](O2)[C@H]3[C@](C)(CCC(=O)Nc1c(O)ccc(C(=O)O)c1O)C(=O)C[C@@H]4SC(=O)c1ccc(C(F)(F)F)cc1	2 (≈ 3.09 µM)

System: Staphylococcus aureus
Assay: Antibacterial activity against methicillin-resistant Staphylococcus aureus isolate 10 incubated overnight by agar dilution method
Format: functional
In short: as §1

Compound	MIC [µg/mL]
C[C@]12C[C@]34C[C@@H]1C[C@H](O2)[C@H]3[C@](C)(CCC(=O)Nc1c(O)ccc(C(=O)O)c1O)C(=O)C[C@@H]4SC(=O)c1cc(C(F)(F)F)cc(C(F)(F)F)c1	1 (≈ 1.4 µM)
C[C@]12C[C@]34C[C@@H]1C[C@H](O2)[C@H]3[C@](C)(CCC(=O)Nc1c(O)ccc(C(=O)O)c1O)C(=O)C[C@@H]4SC(=O)c1cccs1	1 (≈ 1.71 µM)
C[C@]12C[C@]34C[C@@H]1C[C@H](O2)[C@H]3[C@](C)(CCC(=O)Nc1c(O)ccc(C(=O)O)c1O)C(=O)C[C@@H]4SC(=O)c1ccc(Cl)cc1	1 (≈ 1.63 µM)
C[C@]12C[C@]34C[C@@H]1C[C@H](O2)[C@H]3[C@](C)(CCC(=O)Nc1c(O)ccc(C(=O)O)c1O)C(=O)C[C@@H]4SC(=O)c1ccc(C(F)(F)F)cc1	1 (≈ 1.54 µM)

System: Staphylococcus aureus
Assay: Antibacterial activity against methicillin-resistant Staphylococcus aureus isolate 6 incubated overnight by agar dilution method
Format: functional
In short: as §1

Compound	MIC [µg/mL]
C[C@]12C[C@]34C[C@@H]1C[C@H](O2)[C@H]3[C@](C)(CCC(=O)Nc1c(O)ccc(C(=O)O)c1O)C(=O)C[C@@H]4SC(=O)c1cc(C(F)(F)F)cc(C(F)(F)F)c1	1 (≈ 1.4 µM)
C[C@]12C[C@]34C[C@@H]1C[C@H](O2)[C@H]3[C@](C)(CCC(=O)Nc1c(O)ccc(C(=O)O)c1O)C(=O)C[C@@H]4SC(=O)c1cccs1	2 (≈ 3.41 µM)
C[C@]12C[C@]34C[C@@H]1C[C@H](O2)[C@H]3[C@](C)(CCC(=O)Nc1c(O)ccc(C(=O)O)c1O)C(=O)C[C@@H]4SC(=O)c1ccc(Cl)cc1	1 (≈ 1.63 µM)
C[C@]12C[C@]34C[C@@H]1C[C@H](O2)[C@H]3[C@](C)(CCC(=O)Nc1c(O)ccc(C(=O)O)c1O)C(=O)C[C@@H]4SC(=O)c1ccc(C(F)(F)F)cc1	1 (≈ 1.54 µM)

System: Staphylococcus aureus
Assay: Antibacterial activity against Staphylococcus aureus ATCC 29213 incubated overnight by agar dilution method
Format: functional
In short: as §1

Compound	MIC [µg/mL]
C[C@]12C[C@]34C[C@@H]1C[C@H](O2)[C@H]3[C@](C)(CCC(=O)Nc1c(O)ccc(C(=O)O)c1O)C(=O)C[C@@H]4SC(=O)c1cc(C(F)(F)F)cc(C(F)(F)F)c1	1 (≈ 1.4 µM)
C[C@]12C[C@]34C[C@@H]1C[C@H](O2)[C@H]3[C@](C)(CCC(=O)Nc1c(O)ccc(C(=O)O)c1O)C(=O)C[C@@H]4SC(=O)c1cccs1	2 (≈ 3.41 µM)
C[C@]12C[C@]34C[C@@H]1C[C@H](O2)[C@H]3[C@](C)(CCC(=O)Nc1c(O)ccc(C(=O)O)c1O)C(=O)C[C@@H]4SC(=O)c1ccc(Cl)cc1	1 (≈ 1.63 µM)
C[C@]12C[C@]34C[C@@H]1C[C@H](O2)[C@H]3[C@](C)(CCC(=O)Nc1c(O)ccc(C(=O)O)c1O)C(=O)C[C@@H]4SC(=O)c1ccc(C(F)(F)F)cc1	1 (≈ 1.54 µM)

System: Staphylococcus aureus
Assay: Antibacterial activity against methicillin-resistant Staphylococcus aureus isolate 9 incubated overnight by agar dilution method
Format: functional
In short: as §1

Compound	MIC [µg/mL]
C[C@]12C[C@]34C[C@@H]1C[C@H](O2)[C@H]3[C@](C)(CCC(=O)Nc1c(O)ccc(C(=O)O)c1O)C(=O)C[C@@H]4SC(=O)c1cc(C(F)(F)F)cc(C(F)(F)F)c1	1 (≈ 1.4 µM)
C[C@]12C[C@]34C[C@@H]1C[C@H](O2)[C@H]3[C@](C)(CCC(=O)Nc1c(O)ccc(C(=O)O)c1O)C(=O)C[C@@H]4SC(=O)c1cccs1	1 (≈ 1.71 µM)
C[C@]12C[C@]34C[C@@H]1C[C@H](O2)[C@H]3[C@](C)(CCC(=O)Nc1c(O)ccc(C(=O)O)c1O)C(=O)C[C@@H]4SC(=O)c1ccc(Cl)cc1	1 (≈ 1.63 µM)
C[C@]12C[C@]34C[C@@H]1C[C@H](O2)[C@H]3[C@](C)(CCC(=O)Nc1c(O)ccc(C(=O)O)c1O)C(=O)C[C@@H]4SC(=O)c1ccc(C(F)(F)F)cc1	1 (≈ 1.54 µM)

System: Staphylococcus aureus
Assay: Antibacterial activity against methicillin-sensitive Staphylococcus aureus isolate 1 incubated overnight by agar dilution method
Format: functional
In short: as §1

Compound	MIC [µg/mL]
C[C@]12C[C@]34C[C@@H]1C[C@H](O2)[C@H]3[C@](C)(CCC(=O)Nc1c(O)ccc(C(=O)O)c1O)C(=O)C[C@@H]4SC(=O)c1cc(C(F)(F)F)cc(C(F)(F)F)c1	1 (≈ 1.4 µM)
C[C@]12C[C@]34C[C@@H]1C[C@H](O2)[C@H]3[C@](C)(CCC(=O)Nc1c(O)ccc(C(=O)O)c1O)C(=O)C[C@@H]4SC(=O)c1cccs1	1 (≈ 1.71 µM)
C[C@]12C[C@]34C[C@@H]1C[C@H](O2)[C@H]3[C@](C)(CCC(=O)Nc1c(O)ccc(C(=O)O)c1O)C(=O)C[C@@H]4SC(=O)c1ccc(Cl)cc1	1 (≈ 1.63 µM)
C[C@]12C[C@]34C[C@@H]1C[C@H](O2)[C@H]3[C@](C)(CCC(=O)Nc1c(O)ccc(C(=O)O)c1O)C(=O)C[C@@H]4SC(=O)c1ccc(C(F)(F)F)cc1	0.5 (≈ 0.772 µM)
